From PubChem BioAssay
Calls of active or inactive are those of the source.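 How the source made its calls: active means current rise at least 3 SD above the untreated control mean in each of two repeat wells; inactive means the rest.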

What follows are compounds tested against Potassium voltage-gated channel subfamily KQT member 1 (Homo sapiens) (UniProt P51787) (assay: KCNQ1 activators by electrophysiology – IonWorks patch clamp, KCNQ1-CHO cells, orthogonal assay for KCNQ1 potentiator project, confirmation (AID 493184)). Conditions: automated patch clamp current, at 10 µM.
How it was run: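 assay system = KCNQ1-expressing CHO cells | medium = external bath solution at pH 7.4 | probe or stimulus = 2,000 ms depolarization, -90 to +40 mV | compound dosing = 10 µM final, single point | measured by = automated voltage clamp, amphotericin B perforated patch | measure = percent current increase versus pre-compound level | replication = duplicates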

Potassium voltage-gated channel subfamily KQT member 1 (Homo sapiens), sequence (P51787 whole entry, looked up): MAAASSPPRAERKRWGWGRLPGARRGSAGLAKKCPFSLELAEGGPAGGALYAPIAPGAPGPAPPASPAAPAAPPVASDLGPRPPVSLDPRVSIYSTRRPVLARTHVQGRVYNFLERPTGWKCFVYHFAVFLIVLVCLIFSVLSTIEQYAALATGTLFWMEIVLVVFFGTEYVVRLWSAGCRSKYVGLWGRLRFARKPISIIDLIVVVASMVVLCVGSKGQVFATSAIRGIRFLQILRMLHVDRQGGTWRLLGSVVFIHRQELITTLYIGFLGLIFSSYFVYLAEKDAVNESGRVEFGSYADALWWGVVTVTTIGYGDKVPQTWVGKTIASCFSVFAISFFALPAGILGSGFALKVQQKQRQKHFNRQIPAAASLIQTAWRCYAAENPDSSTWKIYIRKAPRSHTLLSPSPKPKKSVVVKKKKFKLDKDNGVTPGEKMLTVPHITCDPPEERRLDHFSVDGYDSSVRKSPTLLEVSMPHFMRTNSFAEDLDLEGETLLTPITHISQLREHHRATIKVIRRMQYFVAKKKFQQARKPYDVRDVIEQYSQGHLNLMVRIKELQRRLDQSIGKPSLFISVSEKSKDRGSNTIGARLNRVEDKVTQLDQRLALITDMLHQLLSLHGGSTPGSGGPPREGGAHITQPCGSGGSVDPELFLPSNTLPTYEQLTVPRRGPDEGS

outcome, inactive:
O=C(O)CCSc1ncnc2sc(-c3ccccc3)cc12, CC1(N2CCCCC2)CC2(O)C(=[N+]1[O-])CCC/C2=N\O (stereo not given), CCc1ccc(S(=O)(=O)Nc2cc3c(cc2N2CCCCC2)n(C)c(=O)c(=O)n3C)cc1, CN(Cc1nccs1)C(=O)c1ccc(OC2CCN(Cc3ccccn3)CC2)cc1, COc1ccc(C(=O)NC(=S)NNC(=O)c2ccc3ccccc3n2)cc1, Cc1cc(Cl)n2nc(C)c(-c3ccc(Cl)cc3)c2n1, O=C1CN(S(=O)(=O)c2ccccc2)CC(=O)N1CCc1ccccc1, CC(=O)N1N=C(N)SC12CCCC2, C=CCn1c(=S)[nH]c2scc(-c3cccs3)c2c1=O, Cc1[nH]n(C(N)=S)c(=O)c1N=Nc1ccc2ccccc2c1, O=[N+]([O-])c1cc(C(F)(F)F)ccc1Oc1cccnc1[N+](=O)[O-], Cc1ncc(CN2CCC(CO)(CCc3ccccc3)CC2)s1, CC(=O)Nc1ccc(S(=O)(=O)N2CCC(C(=O)O)CC2)cc1, O=C1CCC(c2ccc(-n3ccnc3)cc2)=NN1, O=C(CNc1ccc2c(c1)OCO2)N/N=C\c1cn(Cc2ccccc2)c2ccccc12, Cc1cc(C)cc(-n2ccnc2SCC(=O)Nc2nccs2)c1, CCOc1ccc(C(=O)C(CCC(CN(C)C)C(=O)c2ccc(OCC)cc2)CN(C)C)cc1 (stereo not given), CCOC(=O)c1cnc2c(C)c(Cl)ccc2c1N1CCN(CC)CC1, COc1cc(OC)cc(C(=O)NC(=S)N(Cc2ccccc2)C(C)C)c1, O=P(CCCCCCCCCP(=O)(c1ccccc1)c1ccccc1)(c1ccccc1)c1ccccc1, COc1ccc2c(c1)cc(C)c1nnc(SCC(=O)N3CCN(C(=O)c4ccco4)CC3)n12, O=C(CNC(=O)c1ccccc1)NCc1ccc(Cl)cc1, CSC(=S)N/N=C(\C)c1ccccc1, Cc1nonc1NC(=O)OC1CCCCC1, CCOc1ccc(CN(CCC#N)C(=S)NC(=O)c2ccccc2)cc1, CCCN1CCC(NC(=S)Nc2cccc(Cl)c2Cl)CC1, COc1ccc(NC(=O)/C(=C/c2ccc(OC(C)=O)c(OC)c2)NC(C)=O)cc1, COCCN(C(=O)COC(=O)/C=C/c1cccs1)c1c(N)n(Cc2ccccc2)c(=O)[nH]c1=O, Cc1cccc(NC(=O)C(=O)NNC(=O)c2ccc(C(C)(C)C)cc2)c1, COc1ccc(NC(=S)NC(=O)c2ccccc2Cl)cc1, Cc1csc(NC(=S)NC(=O)c2ccccc2)n1, CCN(CC)CCn1c(OC)cc(=O)[nH]c1=O, Cc1cc(NC(=O)CSc2cn(CCNC(=O)c3ccc(F)cc3)c3ccccc23)no1, Cc1ccc(OCc2n[nH]c(=S)n2-c2ccc(Br)cc2)cc1, CCN1C(=O)/C(=C\C(=O)c2cccs2)c2cc(Br)ccc21, CCOc1ccc(-n2cc(C(=O)Nc3cccc(C)n3)c3cc(OC)c(OC)cc3c2=O)cc1, C=CCNC(=S)Nc1sc2c(c1C(=O)OCC)CC(C(C)C)OC2 (stereo not given), CC(=O)c1c(C)[nH]c(C(=O)Nc2cccc(C(F)(F)F)c2)c1C, Cc1nn(CCc2nn[nH]n2)c2nc(-c3ccc(C4CCCCC4)cc3)cc(C(F)(F)F)c12, CCCCC(Nc1ncnc2ccccc12)C(=O)O (stereo not given)
